What is called LD50 is the dose at which mortality reaches 50%.

Data set [1] deals with MDA-MB-435. As to the kind of experiment: Antiangiogenic activity in human MDA-MB-435 cells xenografted in chicken embryo chorioallantoic membrane assessed as inhibition of blood vessel formation at 20 mg/kg measured after 2 days. The data set is classed as functional, organism-based. The arrangement: dose 20 mg/kg. The method, boiled down: (§1)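 Under the vascularized CAM of 10-day-old chicken embryos, 500,000 human breast carcinoma MDA-MB-435 cells were implanted. Embryos were dosed systemically with 20 mg/kg on days one and two. Tumor growth and vascularity were assessed, with 8–10 separate CAMs per group.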
On the technique in general: Xenograft models place foreign cells or tissue in a host animal.

The test system of data set [2] is MDA-MB-435. Briefly: Antitumor activity against human MDA-MB-435 cells xenografted in chicken embryo chorioallantoic membrane assessed as inhibition of tumor volume at 20 mg/kg measured after 2 days. The data set is classed as functional, organism-based. Also noted: dose 20 mg/kg. The method, boiled down:
as §1

Data set [3] concerns Gallus gallus. Briefly: Antiangiogenic activity in chicken embryo chorioallantoic membrane assessed as inhibition of VEGF-induced blood vessel formation at 25 uM applied topically to filter paper surface after 48 hrs by stereo microscopic analysis. The data set is classed as functional, tissue-based. The method, boiled down: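 CAM of 10-day-old chicken embryos; angiogenesis induced with filter discs soaked in VEGF, test agent applied alongside. 8–10 separate CAMs per group.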

The subject of the next data set is Mus musculus. As to the kind of experiment: Toxicity in BalbC mouse assessed as body weight loss at 50 to 200 mg/kg, ip administered 3 times per week measured over 6 weeks. Also noted: dose 50-200 mg/kg, route intraperitoneal. The conditions noted are these: in vivo, 1008 h. The data set is classed as organism-based. The method, boiled down: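 Healthy female BalbC mice, 10 weeks old, in groups of four, dosed intraperitoneally at 50, 100, 200 or 300 mg/kg three times weekly. Weights were tracked over 6 weeks and acute distress was watched for during the first 96 h. Significant weight loss over 6 weeks (P <0.05, one-way ANOVA with Neuman–Keuls post test) was the MTD criterion.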

For data set [4], the species on record is Gallus gallus. The conditions noted are these: Chorioallantoic membrane, 10 uM.
Data set [5] can be described thus: Toxicity in ip dosed BalbC mouse assessed as body weight loss administered 3 times per week measured over 6 weeks. The note with it: in vivo. The class given is organism-based. In a few lines: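 Female BalbC mice, 10 weeks old and healthy, in groups of four, dosed ip at 50, 100, 200 and 300 mg/kg three times weekly. Body weight was tracked over 6 weeks, with observation for acute distress during the first 96 h after injection. MTD was defined as significant weight loss over 6 weeks (P <0.05, one-way ANOVA with Neuman–Keuls post test).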

A short description of data set [6]: Acute toxicity in ip dosed CDF mouse. The note with it: in vivo. The data set is classed as organism-based.
Data set [7] is described as follows: Toxicity in chicken embryo chorioallantoic membrane assessed as effect on blood vessel at 10 uM applied topically to filter paper surface after 48 hrs by stereo microscopic analysis. The data set is classed as tissue-based, Gallus gallus. The conditions noted are these: in vivo.

Each structure is given as a SMILES string. The source made the active and inactive calls.

Regarding `CC(C)C[C@H](NC(=O)[C@@H](O)[C@H](N)Cc1ccccc1)C(=O)O`, the inhibition result in the data set with MDA-MB-435 [1] and in the data set on MDA-MB-435 [2] was “Active” throughout.

Turning to `CCN(CC)CCNC(=O)c1c(C)[nH]c(/C=C2\C(=O)Nc3ccc(F)cc32)c1C`, the inhibition entry with MDA-MB-435 [1], in the data set on Gallus gallus [3] and in the data set with MDA-MB-435 [2] was “Active” in each case.

For the compound `CC(C)C[C@H](NC(=O)[C@@H](O)[C@H](N)Cc1ccccc1)C(=O)N1CCC[C@H]1C(=O)N1CCC[C@H]1C(=O)O` [PROBESTIN], the Activity entry (with Mus musculus; in data set [7]) was “Non-toxic” in each case. The inhibition result in the data set filed under Gallus gallus [4], in the data set with MDA-MB-435 [1] and with MDA-MB-435 [2] was “Active” each time. For the same compound, the MTD at 1008 h in data set [5] was 300 mg/kg. This compound registered an LD50 in data set [6] of more than 250 mg/kg.
